Consider 7 molecules from paper PMC3481835 (Clinical pharmacology and therapeutics, 2011).

Data set [1] in a line: Renal clearance of cortisol. The format is in vivo, human.
In data set [2] the target is T1, CYP3A4 (Homo sapiens, UniProt P08684). In words: in vitro. The following applies: pH 7.4.
Data set [3] has as its system CYP3A4. Type of data set: in vivo, human.
Data set [4] is described as follows: Plasma concentrations of cortisol and cortisone after itraconazole. To be noted: single doses 50, 200 and 400 mg po. The format is in vivo, human.
The next data set in a line: Fraction unbound. Type of data set: in vitro ADME. To be noted: human, pooled human liver microsomes. In outline: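 Pooled microsomes from three CYP3A5*3/*3 donors (equal protein each), 0.5 mg/mL, spiked with test compound at 5, 50 or 1000 nM, duplicates. Each sample split: one aliquot ultracentrifuged at 445,760 g, 140 min, 37 °C; the other held at 37 °C for the same time. Upper clear layer and uncentrifuged sample taken into ACN with deuterated internal standard; HPLC (C8, ammonium acetate/ACN gradient) with LC-MS.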
(Liver microsomes are a subcellular fraction often used to study metabolism.)

Data set [5] relates to CYP3A4. The following applies: during treatment; cited from earlier work.
Data set [6] deals with T1, CYP3A4. In words: Formation clearance. Type of data set: in vivo. To be noted: 50 mg itraconazole.
For data set [7], the target named is T1, CYP3A4. The data set can be described thus: in vitro. To be noted: pH 7.4. This is another data set of the same source.
Data set [8] has as its system CYP3A4. The following applies: cited from earlier work; for predicted decrease in CYP3A4 mediated clearance: predicted from I/Ki.
The subject of data set [9] is CYP3A4. The following applies: cited from earlier work; for decrease in urinary 6β-hydroxycortisol to cortisol-ratio: range printed for the three inhibitors.
Data set [10] has as its target T2, CYP2B6 (Homo sapiens, UniProt P20813).
T2 sequence (P20813 1-491): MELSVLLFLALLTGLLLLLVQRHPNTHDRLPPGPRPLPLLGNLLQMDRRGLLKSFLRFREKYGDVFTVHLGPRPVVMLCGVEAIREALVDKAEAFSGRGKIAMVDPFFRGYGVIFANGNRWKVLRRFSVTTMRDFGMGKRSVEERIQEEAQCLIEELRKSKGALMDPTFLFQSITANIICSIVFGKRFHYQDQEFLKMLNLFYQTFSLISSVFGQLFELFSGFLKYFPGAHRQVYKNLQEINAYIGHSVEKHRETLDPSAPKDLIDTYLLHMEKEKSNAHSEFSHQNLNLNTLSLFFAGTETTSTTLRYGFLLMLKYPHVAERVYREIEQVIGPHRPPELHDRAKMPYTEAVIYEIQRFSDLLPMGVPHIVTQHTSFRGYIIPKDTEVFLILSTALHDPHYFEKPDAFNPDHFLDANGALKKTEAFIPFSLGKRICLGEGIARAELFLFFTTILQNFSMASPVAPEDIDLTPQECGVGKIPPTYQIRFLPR
The data set can be described thus: 6β-hydroxylation by recombinantly-expressed CYP2B6. The following applies: recombinantly-expressed enzyme.

The target of data set [11] is T2, CYP2B6. To be noted: recombinant enzyme.
For data set [12], the target named is T1, CYP3A4. To be noted: recombinant enzyme, pH 7.4.

Read-outs that look alike come from different tables or passages of the source.

T1 sequence (P08684 whole entry): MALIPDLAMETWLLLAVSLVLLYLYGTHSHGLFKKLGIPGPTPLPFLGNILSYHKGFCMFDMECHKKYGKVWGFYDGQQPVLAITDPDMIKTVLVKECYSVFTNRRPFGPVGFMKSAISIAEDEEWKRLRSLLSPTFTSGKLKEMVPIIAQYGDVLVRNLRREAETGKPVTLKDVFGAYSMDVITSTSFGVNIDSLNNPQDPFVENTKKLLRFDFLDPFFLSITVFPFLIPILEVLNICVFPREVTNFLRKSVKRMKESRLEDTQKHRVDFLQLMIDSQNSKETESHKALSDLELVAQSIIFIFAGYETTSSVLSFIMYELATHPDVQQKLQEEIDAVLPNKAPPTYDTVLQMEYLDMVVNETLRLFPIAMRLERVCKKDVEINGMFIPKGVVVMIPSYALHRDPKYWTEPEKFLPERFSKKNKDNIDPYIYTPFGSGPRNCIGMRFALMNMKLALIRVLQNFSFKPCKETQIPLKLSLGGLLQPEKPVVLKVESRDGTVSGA

As to `CCC(C)n1ncn(-c2ccc(N3CCN(c4ccc(OCC5COC(Cn6cncn6)(c6ccc(Cl)cc6Cl)O5)cc4)CC3)cc2)c1=O` (stereo not shown) [itraconazole], the “effect on renal clearance of cortisol” value in data set [1] (escalating itraconazole doses) is “unchanged”. Further, the Emax at 15 min on CYP3A4 [2] and on CYP3A4 [7] was 78 to 85% throughout. For the same molecule, the entries for the “predicted decrease in oral midazolam clearance” value in the data set on CYP3A4 [3] (50 mg ITZ) and in the data set on CYP3A4 [3] (200 mg ITZ) were 30% and 77%, respectively. Besides, the “predicted decrease in hepatic midazolam clearance” value in the data set on CYP3A4 [3] (50 mg ITZ, from circulating ITZ and metabolites and in vitro IC50) is 21%. The “effect on the plasma concentrations of cortisol or cortisone” value in [4] is reported as “no effect”. For the same molecule, the fraction unbound (in general, free concentration divided by total concentration) at 140 min in the data set “Fraction unbound” was determined as 0.046 ± 0.01. For the same molecule, in the data set with CYP3A4 [5], the “decrease in 4β-hydroxycholesterol concentrations” value was 21-29%. The “decrease in total cholesterol” value in the data set on CYP3A4 [5] is listed as 10%. The “decrease in the CLf processes” value at CYP3A4 [6] was “No significant decrease”. For the same molecule, the “decrease in MDZ CL/F” value in the data set with CYP3A4 [8] (50 mg itraconazole) was 50%; in the data set on CYP3A4 [8] (200 and 400 mg itraconazole), 80%. The “predicted decrease in CYP3A4 mediated clearance” value in the data set with CYP3A4 [8] (24-48 hours after 400 mg) was 50-70%; with CYP3A4 [8] (first 24 hours after 400 mg) it was 70-90%. In the data set on CYP3A4 [8] (after 400 mg, return to baseline at 72 hours), the “expected persistence of CYP3A4 inhibition” value was 48 h. Besides, in the data set with CYP3A4 [8], the “RKi (IC50,in vitro/IC50,in vivo), itraconazole-oral MDZ interaction” value is 14.5.

As for `Cc1ncc2n1-c1ccc(Cl)cc1C(c1ccccc1F)=NC2` [midazolam], the “in vivo fm attributed to CYP3A4, midazolam metabolism” value in the data set with CYP3A4 [8] (ref not given) is recorded as 84%.

As to `CC[C@H]1OC(=O)[C@H](C)[C@@H](O[C@H]2C[C@@](C)(OC)[C@@H](O)[C@H](C)O2)[C@H](C)[C@@H](O[C@@H]2O[C@H](C)C[C@H](N(C)C)[C@H]2O)[C@](C)(OC)C[C@@H](C)C(=O)[C@H](C)[C@@H](O)[C@]1(C)O` [clarithromycin], in the data set on CYP3A4 [9], the “decrease in urinary 6β-hydroxycortisol to cortisol-ratio” value was 15-65%.

Take `C#C[C@]1(O)CC[C@H]2[C@@H]3CCC4=Cc5oncc5C[C@]4(C)[C@H]3CC[C@@]21C` [danazol]: the “decrease in urinary 6β-hydroxycortisol to cortisol-ratio” value with CYP3A4 [9] was 15-65%.

In the case of `C[C@]12CCC(=O)C=C1CC[C@@H]1[C@@H]2C(=O)C[C@@]2(C)[C@H]1CC[C@]2(O)C(=O)CO` [cortisone], at CYP2B6 [10], the “6β-hydroxylation detected with CYP2B6” value is reported as “not”.

Turning to `CC(C)CN(C[C@@H](O)[C@H](Cc1ccccc1)NC(=O)O[C@H]1CCOC1)S(=O)(=O)c1ccc(N)cc1` [amprenavir], the “effect on urinary 6β-hydroxycortisol to cortisol ratio” value in the data set on CYP3A4 [9] is “no significant inhibitory effect”.

Turning to `C[C@]12CCC(=O)C=C1CC[C@@H]1[C@@H]2[C@@H](O)C[C@@]2(C)[C@H]1CC[C@]2(O)C(=O)CO` [cortisol], the “v, 6β-hydroxylation by CYP2B6” value at CYP2B6 [11] (human, 25 µM, pH 7.4) was 0.11 pmol/min/pmol. At CYP2B6 [11] (human, pH 7.4), the “CYP3A4 mediated CLint relative to CYP2B6 mediated CLint” value worked out at 40 fold and the “apparent CYP2B6 mediated intrinsic clearance” value came out at 0.0045 mL/min/nmol P450. The “6β-hydroxylation detected with CYP2B6” value at CYP2B6 [11] is “observed”. Besides, in [1] (both, human, urine and plasma), the CL renal was 0.283 mL/min. The “intrinsic clearance (CLint), 6β-hydroxylation by CYP3A4” value on CYP3A4 [12] came to 0.18 mL/min/nmol CYP3A4.
